Screens (PubChem)
Hits are enriched below; roughly 6.8% of the tested compounds scored in any of these assays.
HCV core dimer – inhibitors of HCV core protein dimerization, primary screen, biochemical, TR-FRET, high-throughput; TR-FRET GST/Flag-core106 dimerization, 1536-well; 0.33% of 300,000 active; inhibition, % at 5 µM;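 active means inhibition above the mean of all tested compounds plus 3 SD, set per screening campaign, cut at about 45% in these data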
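Assay system – GST-tagged and Flag-tagged HCV core protein residues 1-106 · Quantity – core106 proteins, GST 13.5 nM and Flag 17 nM · Benchmarks – unlabelled core106 and no-GST-core106 wells · Read-out basis – percent inhibition of core106 dimerization signal · Detection – time-resolved FRET, ex 340 nm, em 617 and 671 nm · Schedule – 4 h at 22.5 °C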
PHOSPHO1 block – PubChem AID 1565; Phosphoethanolamine/phosphocholine phosphatase (Homo sapiens), Q8TCT1; inhibition, % at 13.3 µM; 1.1% of 290,000 active; recombinant PHOSPHO1, absorbance phosphatase assay; in the data active means inhibition above about 60%
Target sequence (Q8TCT1 whole entry, looked up): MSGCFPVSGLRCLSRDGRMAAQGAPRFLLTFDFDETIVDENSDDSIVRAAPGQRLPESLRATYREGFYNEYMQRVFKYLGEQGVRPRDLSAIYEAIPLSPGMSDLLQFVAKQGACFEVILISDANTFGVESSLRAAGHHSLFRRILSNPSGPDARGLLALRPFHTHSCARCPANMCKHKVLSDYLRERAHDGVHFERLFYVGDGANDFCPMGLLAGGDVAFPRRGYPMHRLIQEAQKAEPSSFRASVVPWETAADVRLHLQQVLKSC
HSF-1 act – HSF-1 activators, primary screen, NIH3T3-HGL cells, MG132 stress, luminescence, single point; 1.7% of 300,000 active; activation, % at 9 µM; NIH3T3-HGL HSF-1 luciferase reporter, 8 h; 100% = twice DMSO control signal;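 active means mean replicate activation of at least 50% with a set share of replicates each reaching 50%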;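 further: 0% = median of the neutral control wells and 100% = twice that signal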
ALR inh – inhibitors of human ALR sulfhydryl oxidase, primary screen, biochemical, H2O2 detection, HRP-luminol luminescence, single point | FAD-linked sulfhydryl oxidase ALR (Homo sapiens), P55789 | purified ALR, DTT oxidation | inhibition, % (test concentration not listed) | 3.8% of 290,000 active | AID 485317, 2010;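 active means mean replicate inhibition above about 79%, with every replicate also reaching it, limit read from the data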
Target sequence (P55789 whole entry, looked up): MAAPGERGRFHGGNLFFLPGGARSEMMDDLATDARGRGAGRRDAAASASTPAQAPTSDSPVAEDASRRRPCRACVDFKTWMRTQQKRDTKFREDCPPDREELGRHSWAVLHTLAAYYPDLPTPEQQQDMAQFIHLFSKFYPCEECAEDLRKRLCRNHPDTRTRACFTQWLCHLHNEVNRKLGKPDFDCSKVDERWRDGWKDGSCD
AI-2 QS mod – Vibrio harveyi AI-2 quorum sensing modulators, primary screen, JMH597 strain, luminescence/OD600 ratio; Vibrio harveyi JMH597 AI-2 luminescence/OD600 ratio, 9 h; stronger effect = lower value; strain lacks LuxN and CqsS sensors; 0 = neutral-control median; activity change, % at 7.5 µM; 0.4% of 300,000 active; in the data active means activity change below about -75%, passing the limit was not always enough;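 further: luminescence divided by OD600 gain over 9 h not by final OD600 alone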
HSF1 inh – HSF1 inhibitors in luciferase reporter cells, primary screen, cell-based, NIH3T3, luminescence; NIH3T3-HGL HSE-luciferase, MG132-induced, luminescence 8 h; stronger effect = lower value; activity change, negative = inhibition, % at 7.5 µM (by protocol); 0.77% of 300,000 active; AID 2098, 2009;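 active means more than half of replicate wells show activity change below -50%, luminescence cut by over half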;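 further: luciferase reports HSF-1 transcriptional activity via heat shock element; 0% = median of DMSO wells and -100% = zero luminescence signal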
* marks the source's active call; other numbers are inactive results; ? = inconclusive; . = no result given.

SMILES | HCV core dimer | PHOSPHO1 block | HSF-1 act | ALR inh | AI-2 QS mod | HSF1 inh
CCn1nnc(-c2ccccc2NS(=O)(=O)c2ccc(S(=O)(=O)N(C)C3CCCCC3)cc2)n1 | 4 | 8 | 15 | -1 | 21 | 2
COc1ccc(N2CCN(S(=O)(=O)CCNC(=O)c3ccco3)CC2)cc1 | -4 | . | 2 | 9 | 28 | -5
Cc1nn(C)c(=O)n1N(C)c1ncc(C(F)(F)F)cc1Cl | -4 | -12 | -1 | 2 | 18 | 1
Cc1cnc(-c2nnc(N(C)C(=O)c3cccnc3)s2)cn1 | -1 | 12 | -2 | -1 | 27 | -6
O=[N+]([O-])c1ccc(N2CCN(c3ccc([N+](=O)[O-])cc3CO)CC2)c(CO)c1 | 11 | 36 | -4 | -8 | 10 | -3
CCN(CC)c1ccc(NC(=O)c2ccccc2F)cc1 | -7 | 62* | 36 | 99* | -6 | 26
CCOC(=O)C1(C)/C(=N/Nc2cccc(Cl)c2)C(=O)C(=O)N1c1ccccc1 (stereo unspecified) | -12 | 0 | -2 | . | 9 | -3
Oc1ccc(CNc2ccc(F)cc2)c2cccnc12 | -7 | 95* | -43 | . | 6 | -47
NNC(=O)c1[nH]c(-c2ccccc2)cc1-c1ccccc1 | -2 | 25 | 1 | . | 7 | 1
COc1ccc(N=C2S/C(=C\c3ccc(Cl)c([N+](=O)[O-])c3)C(=O)N2CCN(C)C)cc1 | 3 | 14 | 95* | . | 6 | 73
COc1cc(C(c2nnnn2C2CCCC2)N2CCc3ccccc3C2)ccc1O (stereo unspecified) | 10 | 77* | 2 | . | 9 | 7
Cc1cc(=O)oc2cc(OC(=O)c3cncc(Br)c3)ccc12 | 0 | 6 | 12 | 2 | 46 | 4
COc1cc(-c2nc(CN3CCN(C(=O)c4ccco4)CC3)c(C)o2)ccc1F | 6 | 51 | -9 | -1 | 14 | -6
Cc1nn2c(NCCCN(C)C)c3c(nc2c1-c1ccccc1)CCC3 | -5 | 15 | 7 | 88* | 11 | 2
Oc1ccc(Br)cc1/C=N/n1c(-c2ccccc2)n[nH]c1=S | 0 | . | 25 | 67 | 33 | -5
COc1ccc(/C=N\NC(=O)CCN2CCN(c3ccccc3)CC2)cc1OC | 3 | 17 | -1 | 98* | 10 | -3
Fc1ccccc1-c1ccc(/C=N/Nc2nc3ccccc3[nH]2)o1 | -22 | 6 | 384* | 22 | 32 | 379
CCO[C@@H]1OC(C(=O)NCc2ccccc2)=C[C@H](c2coc3ccccc3c2=O)[C@H]1CCCO | -3 | 30 | 11 | 1 | 7 | -3
O=C(NCCc1ccccc1)C(c1cccs1)N(C(=O)c1csnn1)C1CC1 (stereo unspecified) | 3 | -8 | 15 | -14 | 11 | 2
CSc1ccc2[nH]c(=O)cc(C)c2c1 | -4 | -6 | -27 | 100* | 24 | -7
O=C(NCc1cccs1)C1CCCN(S(=O)(=O)c2cnc[nH]2)C1 (stereo unspecified) | 3 | 2 | 17 | . | 14 | -4
CCOc1ccc(OCCn2nnc3ccccc3c2=O)cc1 | -1 | 28 | 83* | -9 | 3 | 46
O=C(CSc1nnc(-c2ccccc2)o1)Nc1ccccc1F | 1 | 11 | 17 | . | 35 | 4
CCc1ccccc1S(=O)(=O)Cc1ccc(C(=O)NC2CCCC2)o1 | 1 | 22 | -12 | -3 | 12 | 2
CC(=O)c1ccc(NC(=O)CSc2nccn2C)cc1 | -2 | -17 | 6 | ? | 20 | -4
SMILES | HCV core dimer | PHOSPHO1 block | HSF-1 act | ALR inh | AI-2 QS mod | HSF1 inh
CC(=O)Nc1cc(C(=O)N(C)Cc2ccco2)ccc1Sc1ccc(C)cc1 | -4 | 7 | -85 | -13 | 13 | -81*
CCC(=O)Nc1c2c(nn1-c1ccc(C)cc1C)CSC2 | -3 | 86* | 37 | 23 | 5 | 19
NC(=S)Nc1cc2ccccc2c2ccccc12 | -9 | -139 | 8 | 26 | -44 | 1
Cc1ccc(C(=O)NC(=S)N2CC(C)OC(C)C2)cc1[N+](=O)[O-] (stereo unspecified) | -2 | 90* | -9 | 5 | 6 | -8
Cn1c(-c2ccc(Br)cc2)cnc1NCc1cccnc1 | -4 | 43 | 12 | 21 | 13 | -3
CC(OC(=O)c1cccc(-n2cnnn2)c1)C(=O)Nc1ccc(F)cc1Cl (stereo unspecified) | 1 | . | -8 | -25 | 12 | 0
